Data: ChEMBL document CHEMBL4368893, “2,2-Dimethyl-3,4-dihydro-2H-1,4-benzoxazines as isosteres of 2,2-dimethylchromans acting as inhibitors of insulin release and vascular smooth muscle relaxants” (Medchemcomm, 2019)

What was measured:
Thoracic aorta [1] = experiment: Myorelaxant activity in rat thoracic aortic rings assessed as relaxation of 30 mM KCl-induced contraction by force-displacement transducer based assay relative to KCl; assay type: functional, tissue-based
Summary of the method: (§1)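 Aortic rings from adult fed Wistar rats. Kept at 37 °C in oxygenated medium (95% O2/5% CO2) and equilibrated 60 min. Contraction raised with 30 or 80 mM KCl and recorded isometrically by force transducer. Drug added cumulatively, up to maximal relaxation or 200 µM. Response expressed as % of KCl contraction; EC50 from concentration–response curves, mean ± SEM (n).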

[2] = Inhibition of glucose-induced insulin release in rat pancreatic islets assessed as residual insulin secretion at 10 uM incubated for 90 mins incubated in presence of 16.7 mM glucose by radioimmunology assay; assay type: functional
Summary of the method: (§2)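 Islets isolated from adult fed Wistar rats by collagenase digestion, used fresh. Groups of 10 islets pre-incubated 30 min at 37 °C in bicarbonate salt medium with 2.8 mM glucose and 0.5% albumin, gassed O2/CO2 95:5. Then 90 min at 37 °C with 16.7 mM glucose plus compound. Insulin by RIA against rat insulin standard. Output is % of control secretion, mean ± SEM (n).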

[3] = Inhibition of glucose-induced insulin release in rat pancreatic islets assessed as residual insulin secretion at 1 uM incubated for 90 mins incubated in presence of 16.7 mM glucose by radioimmunology assay; assay type: functional; summary of the method: as §2
Thoracic aorta [4] = experiment: Myorelaxant activity in rat thoracic aortic rings assessed as relaxation of 30 mM KCl-induced contraction in presence of 10 uM K-ATP channel blocker glibenclamide by force-displacement transducer based assay relative to KCl; assay type: functional, tissue-based
Summary of the method: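 Wistar rat aortic rings in oxygenated medium at 37 °C, equilibrated 60 min, with 10 µM glibenclamide present throughout. Precontracted with 30 mM KCl; isometric tension recorded by transducer. Cumulative drug addition to maximal relaxation or 200 µM. Tension expressed as % of KCl response; EC50 (50% inhibition of plateau) from concentration–response curves.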

Thoracic aorta [5] = experiment: Myorelaxant activity in rat thoracic aortic rings assessed as relaxation of 80 mM KCl-induced contraction by force-displacement transducer based assay relative to KCl; assay type: functional, tissue-based; summary of the method: as §1

EC50 (Thoracic aorta [1]) [µM] | EC50 (Thoracic aorta [4]) [µM] | EC50 (Thoracic aorta [5]) [µM] | Structure (SMILES) | Activity [2] [%] | Activity [3] [%]
> 30 | – | – | CC1(C)CN(NC(=S)Nc2cccc(C#N)c2)c2cc(Cl)ccc2O1 | 27 | 83.1
> 30 | – | – | CC1(C)CN(NC(=S)Nc2cccc(Cl)c2)c2cc(Cl)ccc2O1 | 71.8 | –
> 30 | – | – | CC1(C)CN(NC(=S)Nc2ccc(Cl)cc2)c2cc(Cl)ccc2O1 | 81.4 | –
1.9 to 3.1 | 3.9 | 5 | CC1(C)CN(NC(=O)Nc2cccc(C#N)c2)c2cc(Cl)ccc2O1 | 35.7 | 79.5
3.7 | – | – | CC1(C)CN(NC(=O)Nc2ccc(C#N)cc2)c2cc(Cl)ccc2O1 | 43.1 | 79
13.3 | – | – | CC1(C)CN(NC(=O)Nc2ccc(Cl)cc2)c2cc(Cl)ccc2O1 | 56.2 | 89.5
> 30 | – | – | CC1(C)CN(NC(=S)Nc2ccc(C#N)cc2)c2cc(Cl)ccc2O1 | 10.8 | 73.3
9.9 | – | – | CC1(C)CN(NC(=O)Nc2cccc(Cl)c2)c2cc(Cl)ccc2O1 | 46 | 92.5
